Measured values published in PMC3481835 (Clinical pharmacology and therapeutics, 2011).
Read-outs that look alike come from different tables or passages of the source.

Experiments:
CYP3A4 [1] = settings: cited from earlier work; for decrease in urinary 6β-hydroxycortisol to cortisol-ratio: range printed for the three inhibitors
CYP2B6 [2] = target: T1, CYP2B6 (Homo sapiens, UniProt P20813); settings: recombinant enzyme
T1 sequence (P20813 1-491): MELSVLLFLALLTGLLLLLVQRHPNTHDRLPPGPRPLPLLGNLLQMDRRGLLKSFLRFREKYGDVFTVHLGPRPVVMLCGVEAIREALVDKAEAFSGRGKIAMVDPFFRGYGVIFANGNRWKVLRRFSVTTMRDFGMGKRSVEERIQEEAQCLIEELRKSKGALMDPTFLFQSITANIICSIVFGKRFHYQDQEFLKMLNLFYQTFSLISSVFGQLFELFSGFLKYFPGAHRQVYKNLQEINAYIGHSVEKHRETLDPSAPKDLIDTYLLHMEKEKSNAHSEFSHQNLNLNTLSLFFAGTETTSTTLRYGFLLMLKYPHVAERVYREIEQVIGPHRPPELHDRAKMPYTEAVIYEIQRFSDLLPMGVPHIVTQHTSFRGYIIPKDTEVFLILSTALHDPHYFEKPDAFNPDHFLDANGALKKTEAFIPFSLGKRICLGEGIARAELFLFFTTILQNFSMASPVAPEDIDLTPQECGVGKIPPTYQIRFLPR

[3] = Renal clearance of cortisol; format: in vivo, human
CYP3A4 [4] = target: T2, CYP3A4 (Homo sapiens, UniProt P08684); settings: recombinant enzyme, pH 7.4
T2 sequence (P08684 whole entry): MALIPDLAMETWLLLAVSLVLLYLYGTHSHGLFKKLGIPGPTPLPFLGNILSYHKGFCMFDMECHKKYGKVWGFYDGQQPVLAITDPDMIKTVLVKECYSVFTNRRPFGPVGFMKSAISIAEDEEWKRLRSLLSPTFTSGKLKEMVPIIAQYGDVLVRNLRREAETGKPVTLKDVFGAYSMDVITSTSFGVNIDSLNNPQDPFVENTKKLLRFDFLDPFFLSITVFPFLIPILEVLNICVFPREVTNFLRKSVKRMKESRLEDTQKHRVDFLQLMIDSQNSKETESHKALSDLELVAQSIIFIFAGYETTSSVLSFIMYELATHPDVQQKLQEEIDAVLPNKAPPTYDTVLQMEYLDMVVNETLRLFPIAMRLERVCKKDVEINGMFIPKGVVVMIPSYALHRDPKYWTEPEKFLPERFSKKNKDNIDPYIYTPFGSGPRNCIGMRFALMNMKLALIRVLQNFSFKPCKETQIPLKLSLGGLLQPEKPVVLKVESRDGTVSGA

CYP2B6 [5] = target: T1, CYP2B6; experiment: 6β-hydroxylation by recombinantly-expressed CYP2B6; settings: recombinantly-expressed enzyme
CYP3A4 [6] = settings: during treatment; cited from earlier work
Fraction unbound = format: in vitro ADME; settings: human, pooled human liver microsomes
Procedure, shortened: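 Pooled microsomes from three CYP3A5*3/*3 donors (equal protein each), 0.5 mg/mL, spiked with test compound at 5, 50 or 1000 nM, duplicates. Each sample split: one aliquot ultracentrifuged at 445,760 g, 140 min, 37 °C; the other held at 37 °C for the same time. Upper clear layer and uncentrifuged sample taken into ACN with deuterated internal standard; HPLC (C8, ammonium acetate/ACN gradient) with LC-MS.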

CYP3A4 [7] = settings: cited from earlier work; for predicted decrease in CYP3A4 mediated clearance: predicted from I/Ki
CYP3A4 [8] = target: T2, CYP3A4; experiment: in vitro; settings: pH 7.4
[9] = Plasma concentrations of cortisol and cortisone after itraconazole; format: in vivo, human; settings: single doses 50, 200 and 400 mg po
CYP3A4 [10] = target: T2, CYP3A4; experiment: in vitro; settings: pH 7.4; remark: listed apart in the source
CYP3A4 [11] = format: in vivo, human
CYP3A4 [12] = target: T2, CYP3A4; experiment: Formation clearance; format: in vivo; settings: 50 mg itraconazole

## CC(C)CN(C[C@@H](O)[C@H](Cc1ccccc1)NC(=O)O[C@H]1CCOC1)S(=O)(=O)c1ccc(N)cc1 [amprenavir]
CYP3A4 [1]
  effect on urinary 6β-hydroxycortisol to cortisol ratio: no significant inhibitory effect

## CC[C@H]1OC(=O)[C@H](C)[C@@H](O[C@H]2C[C@@](C)(OC)[C@@H](O)[C@H](C)O2)[C@H](C)[C@@H](O[C@@H]2O[C@H](C)C[C@H](N(C)C)[C@H]2O)[C@](C)(OC)C[C@@H](C)C(=O)[C@H](C)[C@@H](O)[C@]1(C)O [clarithromycin]
CYP3A4 [1]
  decrease in urinary 6β-hydroxycortisol to cortisol-ratio: 15-65%

## C[C@]12CCC(=O)C=C1CC[C@@H]1[C@@H]2[C@@H](O)C[C@@]2(C)[C@H]1CC[C@]2(O)C(=O)CO [cortisol]
CYP2B6 [2]; human, 25 µM, pH 7.4
  v, 6β-hydroxylation by CYP2B6: 0.11 pmol/min/pmol
CYP2B6 [2]; human, pH 7.4
  CYP3A4 mediated CLint relative to CYP2B6 mediated CLint: 40 fold
  apparent CYP2B6 mediated intrinsic clearance: 0.0045 mL/min/nmol P450
CYP2B6 [2]
  6β-hydroxylation detected with CYP2B6: observed
[3]; both, human, urine and plasma
  CL renal: 0.283 mL/min
CYP3A4 [4]
  intrinsic clearance (CLint), 6β-hydroxylation by CYP3A4: 0.18 mL/min/nmol CYP3A4

## C[C@]12CCC(=O)C=C1CC[C@@H]1[C@@H]2C(=O)C[C@@]2(C)[C@H]1CC[C@]2(O)C(=O)CO [cortisone]
CYP2B6 [5]
  6β-hydroxylation detected with CYP2B6: not

## C#C[C@]1(O)CC[C@H]2[C@@H]3CCC4=Cc5oncc5C[C@]4(C)[C@H]3CC[C@@]21C [danazol]
CYP3A4 [1]
  decrease in urinary 6β-hydroxycortisol to cortisol-ratio: 15-65%

## CCC(C)n1ncn(-c2ccc(N3CCN(c4ccc(OCC5COC(Cn6cncn6)(c6ccc(Cl)cc6Cl)O5)cc4)CC3)cc2)c1=O (stereo not shown) [itraconazole]
CYP3A4 [6]
  decrease in 4β-hydroxycholesterol concentrations: 21-29%
  decrease in total cholesterol: 10%
Fraction unbound
  fraction unbound at 140 min: 0.046 ± 0.01
CYP3A4 [7]; 50 mg itraconazole
  decrease in MDZ CL/F: 50%
CYP3A4 [7]; 24-48 hours after 400 mg
  predicted decrease in CYP3A4 mediated clearance: 50-70%
CYP3A4 [7]; 200 and 400 mg itraconazole
  decrease in MDZ CL/F: 80%
CYP3A4 [7]; after 400 mg, return to baseline at 72 hours
  expected persistence of CYP3A4 inhibition: 48 h
CYP3A4 [7]
  RKi (IC50,in vitro/IC50,in vivo), itraconazole-oral MDZ interaction: 14.5
CYP3A4 [7]; first 24 hours after 400 mg
  predicted decrease in CYP3A4 mediated clearance: 70-90%
CYP3A4 [8]
  Emax at 15 min: 78 to 85%
[9]
  effect on the plasma concentrations of cortisol or cortisone: no effect
CYP3A4 [10]
  Emax at 15 min: 78 to 85%
[3]; escalating itraconazole doses
  effect on renal clearance of cortisol: unchanged
CYP3A4 [11]; 50 mg ITZ
  predicted decrease in oral midazolam clearance: 30%
CYP3A4 [11]; 50 mg ITZ, from circulating ITZ and metabolites and in vitro IC50
  predicted decrease in hepatic midazolam clearance: 21%
CYP3A4 [11]; 200 mg ITZ
  predicted decrease in oral midazolam clearance: 77%
CYP3A4 [12]
  decrease in the CLf processes: No significant decrease

## Cc1ncc2n1-c1ccc(Cl)cc1C(c1ccccc1F)=NC2 [midazolam]
CYP3A4 [7]; ref not given
  in vivo fm attributed to CYP3A4, midazolam metabolism: 84%
